# Source: ChEMBL document CHEMBL1240462, “Synthesis and pharmacological evaluation of new methyloxiranylmethoxyxanthone analogues” (Eur J Med Chem, 2010)
# Counter-ions that a name gives are not always drawn. Calls of active or inactive are those of the source. No cut-off for these calls is given here.
# Columns and labels:
# [1] = molecular target: DNA topoisomerase 2-alpha (Homo sapiens) (UniProt P11388); experiment: Inhibition of human topoisomerase 2alpha-mediated relaxation of supercoiled pBR322 DNA at 100 uM after 30 mins by agarose gel electrophoresis
# Chain of DNA topoisomerase 2-alpha (Homo sapiens) (P11388 whole entry): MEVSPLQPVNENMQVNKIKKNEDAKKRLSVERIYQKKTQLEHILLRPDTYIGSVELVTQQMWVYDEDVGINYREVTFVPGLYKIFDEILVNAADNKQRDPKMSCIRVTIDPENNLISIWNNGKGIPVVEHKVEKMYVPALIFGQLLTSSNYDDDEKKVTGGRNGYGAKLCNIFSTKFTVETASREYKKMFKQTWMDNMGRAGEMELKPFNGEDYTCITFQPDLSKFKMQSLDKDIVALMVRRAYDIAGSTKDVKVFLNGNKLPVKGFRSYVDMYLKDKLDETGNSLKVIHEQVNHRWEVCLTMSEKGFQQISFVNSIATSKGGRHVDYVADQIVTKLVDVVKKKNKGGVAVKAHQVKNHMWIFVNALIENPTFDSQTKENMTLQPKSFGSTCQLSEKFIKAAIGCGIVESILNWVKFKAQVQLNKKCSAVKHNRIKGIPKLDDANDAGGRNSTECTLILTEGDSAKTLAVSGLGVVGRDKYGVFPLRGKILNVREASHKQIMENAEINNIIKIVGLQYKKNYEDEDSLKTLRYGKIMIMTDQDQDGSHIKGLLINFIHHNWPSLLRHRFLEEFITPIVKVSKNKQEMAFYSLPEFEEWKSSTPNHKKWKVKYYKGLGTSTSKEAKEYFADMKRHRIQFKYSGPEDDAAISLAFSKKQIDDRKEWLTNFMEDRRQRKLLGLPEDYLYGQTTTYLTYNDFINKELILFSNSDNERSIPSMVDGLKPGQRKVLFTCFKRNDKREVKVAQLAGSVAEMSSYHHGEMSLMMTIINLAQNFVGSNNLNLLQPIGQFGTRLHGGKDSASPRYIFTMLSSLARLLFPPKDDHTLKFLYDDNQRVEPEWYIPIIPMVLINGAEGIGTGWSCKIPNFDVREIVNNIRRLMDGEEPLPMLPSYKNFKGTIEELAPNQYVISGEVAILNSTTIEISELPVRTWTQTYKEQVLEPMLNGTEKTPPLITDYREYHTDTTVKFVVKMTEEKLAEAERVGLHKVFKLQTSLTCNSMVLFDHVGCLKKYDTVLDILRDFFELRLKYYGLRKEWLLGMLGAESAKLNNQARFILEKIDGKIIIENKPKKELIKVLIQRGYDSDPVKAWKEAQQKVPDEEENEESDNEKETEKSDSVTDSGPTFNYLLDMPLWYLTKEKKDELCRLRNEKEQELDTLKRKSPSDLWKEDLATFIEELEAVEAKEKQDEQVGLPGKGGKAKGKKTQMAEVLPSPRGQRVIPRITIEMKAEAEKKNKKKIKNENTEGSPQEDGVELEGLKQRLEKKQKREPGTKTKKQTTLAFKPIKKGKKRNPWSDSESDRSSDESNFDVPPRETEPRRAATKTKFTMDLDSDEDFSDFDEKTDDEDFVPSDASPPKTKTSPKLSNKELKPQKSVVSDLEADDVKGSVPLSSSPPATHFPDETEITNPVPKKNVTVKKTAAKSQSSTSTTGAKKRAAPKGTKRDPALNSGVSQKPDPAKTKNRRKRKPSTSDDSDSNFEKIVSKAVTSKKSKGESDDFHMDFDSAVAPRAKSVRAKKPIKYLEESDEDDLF
# [2] = molecular target: DNA topoisomerase 2-alpha (Homo sapiens) (UniProt P11388); experiment: Inhibition of human topoisomerase 2alpha-mediated relaxation of supercoiled pBR322 DNA at 20 uM after 30 mins by agarose gel electrophoresis
# HCT-116 [3] = experiment: Cytotoxicity against human HCT116 cells after 4 days by MTT assay; type: functional, cell-based; details: HCT-116, 96 h
# Procedure, shortened: (§1)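 Cells seeded at 2-4 × 10^4 per well and attached overnight in medium with 10% FBS, 5% CO₂, 37 °C. Medium replaced on day 1 with graded compound concentrations. On day 4, MTT added (0.5 mg/mL final) for 4 h, formazan dissolved in DMSO, absorbance read at 570 nm. IC50 from four-parameter logistic fit; mean ± SD of three experiments in triplicate.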
# DU-145 [4] = experiment: Cytotoxicity against human DU145 cells after 4 days by MTT assay; type: functional, cell-based; details: DU-145, 96 h; procedure, shortened: as §1
# MCF7 [5] = experiment: Cytotoxicity against human MCF7 cells after 4 days by MTT assay; type: functional, cell-based; details: MCF7, 96 h; procedure, shortened: as §1
# MDA-MB-231 = experiment: Cytotoxicity against human MDA-MB-231 cells after 4 days by MTT assay; type: functional, cell-based; details: MDA-MB-231, 96 h; procedure, shortened: as §1
# HeLa [6] = experiment: Cytotoxicity against human HeLa cells after 4 days by MTT assay; type: functional, cell-based; details: 96 h; procedure, shortened: as §1
# Nucleic Acid = experiment: Binding affinity to Escherichia coli linearized pBR322 DNA at 100 uM after 2 hrs by agarose gel electrophoresis; type: nucleic-acid assay
# Procedure, shortened: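 DNA cross-linking: 0.5 µg EcoRI-linearized, ethanol-precipitated pBR322 incubated with compound (100 μM) for 2 h at RT in 10 mM Tris-HCl, 1 mM EDTA, pH 8.0. Run on denaturing 1.2% alkaline agarose (50 mM NaOH, 1 mM EDTA running buffer), then neutralized 1 h in 100 mM Tris, 150 mM NaCl, pH 7.6.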
# HCT-116 [7] = experiment: Ratio of compound IC50 to adriamycin IC50 for human HCT116 cells; type: functional
# HeLa [8] = experiment: Ratio of compound IC50 to adriamycin IC50 for human HeLa cells; type: functional
# DU-145 [9] = experiment: Ratio of compound IC50 to adriamycin IC50 for human DU145 cells; type: functional
# MCF7 [10] = experiment: Ratio of compound IC50 to adriamycin IC50 for human MCF7 cells; type: functional
Compound,inhibition [1] [%],inhibition [2] [%],IC50 (HCT-116 [3]) [µM],IC50 (DU-145 [4]) [µM],IC50 (MCF7 [5]) [µM],IC50 (MDA-MB-231) [µM],IC50 (HeLa [6]) [µM],Activity (Nucleic Acid),Ratio IC50 (HCT-116 [7]),Ratio IC50 (HeLa [8]),Ratio IC50 (DU-145 [9]),Ratio IC50 (MCF7 [10])
COc1cccc2c(=O)c3c(O)cc(OCC(C)(O)CCl)cc3oc12 (centres undefined),85,41,15.8,7.2,88.4,15.4,68.2,,,,,
CC(O)(CCl)COc1cc(O)c2c(=O)c3ccccc3oc2c1 (centres undefined),52,20,47.1,> 100,> 100,> 100,> 100,,,,,
COc1cccc2c(=O)c3c(OC)cc(OCC(O)CCl)cc3oc12 (centres undefined),83,2,16.4,15.3,51.7,56,59.5,,,,,
CC[C@@]1(O)C(=O)OCc2c1cc1n(c2=O)Cc2cc3ccccc3nc2-1 [CAMPTOTHECIN],,,2.3,,14.2,,1.1,,,,,
COc1cccc2c(=O)c3c(OCC4(C)CO4)cc(OCC4(C)CO4)cc3oc12 (centres undefined),48,15,0.8,0.9,2.5,5.1,1.5,Active,2,2,2,2
CC1(COc2cc(OCC3(C)CO3)c3c(=O)c4ccccc4oc3c2)CO1 (centres undefined),41,24,2.6,3.9,15.2,68.2,15.8,Active,,,,
COc1cc(OCC2CO2)cc2oc3ccccc3c(=O)c12 (centres undefined),51,5,6.6,1.5,14,10.9,10.5,,,,,
COc1cccc2c(=O)c3c(OCC(O)CCl)cc(OCC4CO4)cc3oc12 (centres undefined),65,27,9.9,3.9,69,18.9,41.7,,,,,
COc1cc([C@@H]2c3cc4c(cc3[C@@H](O[C@@H]3O[C@@H]5CO[C@@H](C)O[C@H]5[C@H](O)[C@H]3O)[C@H]3COC(=O)[C@H]23)OCO4)cc(OC)c1O [ETOPOSIDE],,,11.9,13.8,17.5,,,,,,,
COc1cccc2c1C(=O)c1c(O)c3c(c(O)c1C2=O)C[C@@](O)(C(=O)CO)C[C@@H]3O[C@H]1C[C@H](N)[C@H](O)[C@H](C)O1 [DOXORUBICIN HYDROCHLORIDE],,,4,1.4,,4.4,,,,,,
COc1cc(OCC(O)CCl)cc2oc3ccccc3c(=O)c12 (centres undefined),33,1,21.6,40.1,> 100,> 100,> 100,,,,,
CC1(COc2cc(O)c3c(=O)c4ccccc4oc3c2)CO1 (centres undefined),25,11,12.1,18.9,15,41.7,14.3,,,,,
COc1cccc2c(=O)c3c(O)cc(OCC4(C)CO4)cc3oc12 (centres undefined),23,3,69.1,> 100,> 100,> 100,> 100,,,,,
COc1cccc2c(=O)c3c(OCC4CO4)cc(OCC4CO4)cc3oc12 (centres undefined),71,9,2,2.4,9.9,5.4,4.7,Active,,,,
COc1cccc2c(=O)c3c(OC)cc(OCC4CO4)cc3oc12 (centres undefined),4,0,1.5,0.8,8,3.8,6.2,,2,2,2,2
